Inconclusive results are not listed.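 How the source made its calls, unless noted: active means inhibition over a set limit, the all-compound mean plus 3 SD, in both replicate runs; inconclusive means over that limit in just one replicate run; inactive means at or under that limit in both runs.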
How the values were obtained:
[1] = S. cerevisiae growth inhibition in permissive medium (OD615), pilot counter-assay for S. cerevisiae lifespan shortening project, permissive growth control (AID 705;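 active means growth inhibition above 25% in both replicates, a cutoff set 3 SD above the mean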); conditions: OD615, 24 h, at 10 µM, stronger effect = higher value
Procedure, shortened: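 Material: engineered DeaD yeast; compound dosing: one dose 10 µM, DMSO 0.25% final; measure: yeast growth inhibition indicated by reduced 24 h OD615; detection: OD615 turbidity read; incubation: cells pre-grown 4 h, then 24 h compound exposure, 30 °C humidified; medium: permissive synthetic complete medium with raffinose and galactose carbon sources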

[2] = S. cerevisiae growth inhibition in restrictive medium, OD615, pilot screen, restrictive growth control, yeast lifespan reduction project (AID 706;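 active means growth inhibition above a set limit, 3 SD over mean compound inhibition, in both replicates, cut at about 43% in these data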;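 further: modified DeaD lifespan yeast strain shifted to restrictive glucose medium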); conditions: OD615, 48 h, at 10 µM, stronger effect = higher value
Procedure, shortened: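 material = engineered S. cerevisiae DeaD strain | medium = glucose-based CSMM-D restrictive medium | times = 4 h pre-incubation, 48 h exposure at 30 °C | technique = OD615 absorbance reading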

[3] = doxorubicin toxicity protection in MRP-1 cells – H69AR cells, CellTiter-Glo, duplicate, MRP-1 activator project, pilot screen (AID 807;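 active means viability increase at or above a cutoff of the median across tested compounds plus 3 SD, cut at about 8.5% in these data, passing the limit was not always enough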;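 further: compound pretreatment 18-22 h then 72 h combined with doxorubicin; 0% = doxorubicin alone and 100% = vehicle without doxorubicin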); conditions: H69AR viability with doxorubicin, CellTiter-Glo luminescence; at 10 µM; stronger effect = higher value
[4] = viability of HCT116 without oncogenic beta-catenin – human colon tumor cells, pilot screen (AID 823;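 active means cell viability at or below a set limit in both duplicate runs, the limit being the all-compound median minus 4 SD, cut at about 23% in these data, passing the limit was not always enough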;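 further: 0% = wells killed by 20 µM Hyamine and 100% = untreated DMSO cell wells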); conditions: HCT116 beta-catenin knockout viability, CellTiter-Glo, 60 h; at 10 µM; stronger effect = lower value
[5] = viability of PTEN-null HCT116 cells – cell-based, HCT116 clonal line, CellTiter-Glo, pilot screen (AID 824;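 active means viability at or below 27.92% in each of two runs, the all-compound median minus 4 SD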;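 further: 0% = 20 µM Hyamine control and 100% = vehicle cell control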); conditions: HCT116 PTEN-deleted viability, 60 h, at 10 µM, stronger effect = lower value
[6] = RAM pathway blockade in budding yeast – dse1pr::URA3 reporter, 5-FOA selection, pilot screen (AID 869);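 further: 0% = DMSO wells with no growth and 100% = 10 µM 1-NA-PP1 with full growth; RAM network block rescues cells from 5-FOA so hits raise OD615 growth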; conditions: S. cerevisiae dse1pr::URA3 5-FOA growth, OD615, 2 d; at 10 µM; stronger effect = higher value; strain carries analog-sensitive mutant Cbk1 kinase
[7] = RAM signaling pathway blockade in yeast – S. cerevisiae, Pdr1DBD-CYC8 efflux-inhibited sensitized strain, primary screen (AID 1298;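 active means RAM network inhibition above 8.4% in each of two replicates, 3 SD over the compound average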;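 further: 0% = DMSO untreated cells without growth and 100% = 10 µM 1-NA-PP1 full growth; higher means more yeast growth rescued from 5-FOA killing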); conditions: S. cerevisiae cbk1-as DSE1-URA3 strain, 5-FOA growth OD615, 2 d; at 50 µM; stronger effect = higher value

Cc1ccc(SCCNC(=O)C(CO)(CO)CO)cc1
inactive: growth inhibition [1] 2.57% | growth inhibition [2] -1.61% | viability increase [3] -0.51% | viability [4] 101% | viability [5] 98.7% | inhibition [6] 0.935% | RAM network inhibition [7] 0.52%

CCCSc1nc2c(c(=O)n1CC)SC(C)C2 (stereo not drawn)
inactive: growth inhibition [1] -2.71% | growth inhibition [2] -13% | viability increase [3] -2.02% | viability [4] 105% | viability [5] 88.5% | inhibition [6] 1.4% | RAM network inhibition [7] 2.48%

CC(=O)Nc1cccc(N2C(=O)CC(Cc3ccccc3)C2=O)c1 (stereo not drawn)
inactive: growth inhibition [1] -6.24% | growth inhibition [2] -3.32% | viability increase [3] -1.68% | viability [4] 91.5% | viability [5] 89% | inhibition [6] 0.52% | RAM network inhibition [7] 7.45%

N#Cc1ccc(N2CCN(C(=O)c3cccc(F)c3)CC2)c(F)c1
inactive: growth inhibition [1] 6.81% | growth inhibition [2] 4.18% | viability increase [3] -2.03% | viability [4] 98.4% | viability [5] 87.8% | inhibition [6] 2.12% | RAM network inhibition [7] 0.57%

CCCOc1ccc(C2c3c(oc4cc(C)c(C)cc4c3=O)C(=O)N2CCCN(C)C)cc1 (stereo not drawn)
inactive: growth inhibition [1] -3.96% | growth inhibition [2] -1.01% | viability increase [3] 0.77% | viability [4] 104% | viability [5] 109% | inhibition [6] 0.185% | RAM network inhibition [7] -0.1%

CCn1ccc(C(=O)Nc2ccc(Cl)cn2)n1
inactive: growth inhibition [1] -9.65% | growth inhibition [2] 11.6% | viability increase [3] -1.34% | viability [4] 93.6% | viability [5] 93.9% | inhibition [6] 1.48% | RAM network inhibition [7] 3.03%

CCOC(=O)C1CCCN(C(=O)N2CCOCC2)C1 (stereo not drawn)
inactive: growth inhibition [1] -4.19% | growth inhibition [2] -5.3% | viability increase [3] -0.82% | viability [4] 97.6% | viability [5] 99.1% | inhibition [6] -0.095% | RAM network inhibition [7] 0.21%

O=C(Cn1cnc2c(nnn2-c2cccc(Cl)c2)c1=O)N1CCOCC1
inactive: growth inhibition [1] -0.49% | growth inhibition [2] -4.46% | viability increase [3] -0.35% | viability [4] 92.5% | viability [5] 96.4% | inhibition [6] 1.79% | RAM network inhibition [7] 1.56%

CC1CCCCN1c1nnc(NC(=O)Cn2c(=O)oc3ccccc32)s1 (stereo not drawn)
inactive: growth inhibition [1] -4.21% | growth inhibition [2] -14.8% | viability increase [3] -1.54% | viability [4] 110% | viability [5] 97.8% | inhibition [6] -0.575% | RAM network inhibition [7] 4.48%

O=C1CC(N2CCN(c3nc4ccccc4s3)CC2)C(=O)N1c1ccc(F)cc1 (stereo not drawn)
inactive: growth inhibition [1] 0.4% | growth inhibition [2] 0.52% | viability increase [3] 6.28% | viability [4] 88.7% | viability [5] 94.3% | inhibition [6] 1.54% | RAM network inhibition [7] 3.67%

COc1ccc(S(=O)(=O)NCCN2CCOCC2)c2ccccc12
inactive: growth inhibition [1] -1.53% | growth inhibition [2] -2.08% | viability increase [3] -1.32% | viability [4] 101% | viability [5] 95.1% | inhibition [6] -0.495% | RAM network inhibition [7] 1.53%

CCC(C)NC(=O)c1ccc(CS(=O)(=O)c2ccc(OC)cc2)o1 (stereo not drawn)
inactive: growth inhibition [1] 4.79% | growth inhibition [2] -1.07% | viability increase [3] -1.33% | viability [4] 104% | viability [5] 93.2% | inhibition [6] 0.73% | RAM network inhibition [7] -2.32%

Cc1cccc(N2CCN(C(c3cccs3)c3nnnn3C(C)(C)C)CC2)c1C (stereo not drawn)
inactive: growth inhibition [1] -10.2% | growth inhibition [2] -9.96% | viability increase [3] -0.98% | viability [4] 55.5% | viability [5] 56.7% | inhibition [6] 0.97% | RAM network inhibition [7] 5.15%

Nc1c(S(=O)(=O)c2ccccc2)c2nc3ccccc3nc2n1Cc1ccco1
inactive: growth inhibition [1] -25.5% | growth inhibition [2] -16.2% | viability increase [3] -3.97% | viability [4] 78.8% | viability [5] 73.8% | inhibition [6] 2.83% | RAM network inhibition [7] 7.51%

Cc1nc2sc(C(c3ccco3)N3CCC(Cc4ccccc4)CC3)c(O)n2n1 (stereo not drawn)
inactive: growth inhibition [1] 0.165% | growth inhibition [2] 4.34% | viability increase [3] 0.64% | viability [4] 95.2% | viability [5] 91.4% | inhibition [6] 1.14% | RAM network inhibition [7] 9.02%

Cn1nnnc1SCC(=O)c1ccco1
inactive: growth inhibition [1] -7.91% | growth inhibition [2] -1% | viability increase [3] -3.23% | viability [4] 103% | viability [5] 105% | inhibition [6] 1.83% | RAM network inhibition [7] -0.17%

COc1ccc(C2CCCN2C(=O)Nc2ccc(F)cc2)cc1OC (stereo not drawn)
inactive: growth inhibition [1] -6.66% | growth inhibition [2] -5.24% | viability increase [3] 1.33% | viability [4] 98.8% | viability [5] 88.2% | inhibition [6] 2.6% | RAM network inhibition [7] 3.45%

CCN(CC)c1ccc(/C=N/n2c(C)cc(C)cc2=O)cc1
inactive: growth inhibition [1] 0.085% | growth inhibition [2] 7.67% | viability increase [3] -0.57% | viability [4] 105% | viability [5] 93% | inhibition [6] 0.145% | RAM network inhibition [7] 1.36%

O=S(=O)(NC1CCCCC1NCc1ccco1)c1ccccc1 (stereo not drawn)
inactive: growth inhibition [1] -9.75% | growth inhibition [2] -2.12% | viability increase [3] -4.92% | viability [4] 98% | viability [5] 92.6% | inhibition [6] 1.82% | RAM network inhibition [7] 6.55%

N#CN=C1SCCS1
inactive: growth inhibition [1] -5.58% | growth inhibition [2] -14.9% | viability increase [3] -0.61% | viability [4] 103% | viability [5] 99% | inhibition [6] 1.71% | RAM network inhibition [7] 0.1%

CCOC(=O)COc1cccc2c(=O)n(CC(=O)N3CCN(C(=O)OCC)CC3)ccc12
inactive: growth inhibition [1] -4.37% | growth inhibition [2] -7.13% | viability increase [3] -2.1% | viability [4] 104% | viability [5] 96.1% | inhibition [6] 1.04% | RAM network inhibition [7] 4.18%

CSc1oc(-c2ccc(F)cc2)nc1S(=O)(=O)c1ccc(F)cc1
inactive: growth inhibition [1] -2.23% | growth inhibition [2] -6.25% | viability increase [3] -1.96% | viability [4] 85.1% | viability [5] 79.6% | inhibition [6] 1.59% | RAM network inhibition [7] 4.1%

Cc1cc(C(C)(C)C)oc1C(=O)Nc1ccc(CC(=O)O)cc1
inactive: growth inhibition [1] -5.71% | growth inhibition [2] 6.31% | viability increase [3] 1.52% | viability [4] 100% | viability [5] 98.9% | inhibition [6] 1.31% | RAM network inhibition [7] 3.99%

Cc1ccccc1NC(=O)CSC(N)=O
inactive: growth inhibition [1] -1.39% | growth inhibition [2] 14.1% | viability increase [3] -4.63% | viability [4] 89.4% | viability [5] 91% | inhibition [6] 0.48% | RAM network inhibition [7] 8.45%

From PubChem BioAssay
